UPR XBP1 act = activators of adaptive XBP1 UPR arm, primary screen, cell-based, CHO-XBP1 luciferase reporter, luminescence, uHTS; activation, % at 20 µM; 330,000 compounds, 0.33% hits; IRE1-XBP1 UPR activation; percent of tunicamycin response, DMSO as zero;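 active = versus positive control, 20 µM dose yields 30% or more activation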;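 also: 100% = tunicamycin at 10 µg/mL and 0% = DMSO only wells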
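Material: CHO cell line with stable XBP1 luciferase reporter; buffer or medium: F12 medium containing 10% fetal bovine serum; compound: single point, 20 µM final compound, 1% DMSO; incubation: 6 h treatment, 37 °C; measured by: glow luminescence from Steady-Glo reagent; evaluation: activation, % of tunicamycin; control set: tunicamycin high, DMSO low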
CHOP UPR activ = activators of apoptotic CHOP UPR arm, primary screen, cell-based, CHO-CHOP luciferase reporter, luminescence, uHTS | 330,000 compounds, 0.34% hits | activation, % at 10 µM | UPR activation; percent of tunicamycin response over DMSO baseline | AID 449763, 2010;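 active = at 10 µM dose, activation of 40% or more, normalized to positive control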;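 also: 100% = tunicamycin at 10 µg/mL and 0% = DMSO alone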
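System: CHO-CHOP luciferase reporter cell line | Buffer or medium: F12 medium containing 10% fetal bovine serum | Doses: One dose, 10 µM in 0.5% DMSO | Times: 6 h compound exposure at 37 °C after overnight seeding | Signal: Luciferase luminescence | Read-out: % activation vs tunicamycin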
CHOP inh = inhibitors of CHOP promoter induction, primary screen, cell-based, unfolded protein response, luciferase reporter; CHO-K1 CHOP-promoter luciferase, tunicamycin-induced, 15-18 h; inhibition, % at 10 µM; 220,000 compounds, 3.8% hits; AID 2732, 2010;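 active = compounds that reduced the stress-induced luciferase reporter signal by more than about 70% of percent inhibition, limit read from the data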;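 also: 0% = tunicamycin plus vehicle and 100% = wells without tunicamycin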
V-ATPase pHluor = regulators of yeast V-ATPase proton pumping, primary screen, pHLuorin cytosolic pH fluorescence. S. cerevisiae. 350,000 compounds, 0.37% hits. AID 504577, 2011. response, % at 10 µM; in the data active = response mostly above about 7.3%, no sharp cut-off; inactive = mostly below about 5.4%; also: actives read high
Tb MetRS inh = T. brucei MetRS inhibitors, primary screen, biochemical, luminescence. purified T. brucei MetRS, ATP depletion, Kinase-Glo luminescence. inhibition, % at 11.9 µM. 360,000 compounds, 0.4% hits. AID 624268, 2012;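 active = inhibition above a per-plate cutoff of the control wells' mean inhibition plus 3 SD, cut at about 5.5% in these data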;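 also: 0% = DMSO wells median and 100% = median of wells with control inhibitor compound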
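Test system: purified T. brucei MetRS enzyme. Also added: ATP, methionine and E. coli bulk tRNA substrates. Compound: 11.9 µM single point. Schedule: 15 min enzyme-compound preincubation, 2 h reaction, 10 min detection, 25 °C. Signal: luciferase luminescence of residual ATP, Kinase-Glo. Evaluation: percent inhibition versus plate control medians. Controls: DMSO wells, low control.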
Active calls of the source: *; nt = not tested or not shown. The sample as a whole holds a higher share of hits than the screen did.

SMILES | UPR XBP1 act | CHOP UPR activ | CHOP inh | V-ATPase pHluor | Tb MetRS inh
Cc1ccc(C2=NC(C)(C)N3C2C3c2ccc([N+](=O)[O-])cc2)cc1 (centres undefined) | -1 | 0 | 70* | -3 | 0
CCCNC(=O)c1c(N)n(Cc2ccco2)c2nc3ccccc3nc12 | 0 | 1 | 83* | nt | nt
CN1C(=O)/C(=C/c2ccc(Cl)s2)C(=O)NC1=S | nt | nt | nt | 25* | 0
COC(=O)C(O)(c1ccc(N(C)C(=O)c2cccs2)cc1)C(F)(F)F (centres undefined) | -3 | -2 | 49 | 0 | 0
CCOP(=O)(OCC)C(NC(=O)Cc1ccccc1)C(Cl)(Cl)Cl (centres undefined) | 3 | 2 | 22 | -4 | 0
CCCCNC(=O)c1c(N)n(CCCOC)c2nc3ccccc3nc12 | 4 | -1 | 93* | 1 | 2
Cc1cc([N+](=O)[O-])c2ccccc2[n+]1[O-] | -6 | -4 | 104* | -14 | 0
O=[N+]([O-])c1ccc(N(CCO)CCO)c2c1no[n+]2[O-] | nt | nt | nt | 3 | 0
COc1ccc2c(c[n+](C)c3c4cc5c(cc4ccc23)OCO5)c1OC | nt | nt | -25 | nt | nt
COc1ccc(/C=C/C(=O)c2c(O)n(CCC3=CCCCC3)c(=O)[nH]c2=O)cc1 | 2 | 0 | 81* | 3 | -1
CCCCCn1c(=O)c(C(=O)Nc2cnccn2)c(O)c2ccccc21 | -2 | 14 | 104* | 1 | 0
O=C(CN1CC=C(c2ccccc2)CC1)NC(=O)NCc1ccco1 | 0 | 1 | 76* | 1 | -1
O=C1C(=O)c2cccc3cccc1c23 | 19 | 4 | 55 | 0 | 0
O=C(CCN1CC=C(c2ccccc2)CC1)NCc1ccccc1 | nt | nt | nt | 3 | 0
O=C(O)CCCOc1ccc(Cl)cc1Cl | nt | nt | nt | -2 | 1
Cc1ccc(/C=C2/C(=O)NC(=O)N(Cc3ccc(F)cc3)C2=O)o1 | 13 | 5 | 89* | nt | nt
O=C(NP(=O)(N1CC1)N1CC1)c1cc(I)ccc1I | nt | nt | nt | -4 | 0
CCOC(=O)C(=CNc1ccc(C(O)(C(=O)OCC)C(F)(F)F)cc1C)C(=O)OCC (centres undefined) | 1 | 1 | 90* | 2 | 0
NC1CC1c1ccccc1 (centres undefined) | nt | nt | 0 | nt | nt
O=[N+]([O-])c1ccc(C2[C@H]3C(c4ccccc4)=NC4(CCCC4)N23)cc1 (some centres undefined) | -3 | -3 | 9 | 2 | -1
O=C1NC(=O)N(CCc2ccc(F)cc2)C(=O)/C1=C\C=C\c1ccccc1 | nt | nt | 73* | -4 | 0
CCCNC(=O)c1c(N)n(Cc2ccc3c(c2)OCO3)c2nc3ccccc3nc12 | 9 | 0 | 75* | -1 | 1
CS(=N)(=O)CC[C@H](N)C(=O)O (some centres undefined) | nt | nt | -6 | nt | nt
COc1ccc(OC)c(N2C(=O)NC(=O)/C(=C/c3ccc([N+](=O)[O-])s3)C2=O)c1 | -2 | 1 | -70 | 125* | -1
CC(C)[C@]12O[C@H]1[C@@H]1O[C@]13[C@]1(O[C@H]1C[C@H]1C4=C(CC[C@@]13C)C(=O)OC4)[C@@H]2O | nt | nt | 103* | nt | nt
SMILES | UPR XBP1 act | CHOP UPR activ | CHOP inh | V-ATPase pHluor | Tb MetRS inh
O=c1[nH]c(=O)n(-c2ccc(Br)cc2)c(O)c1C=NC(CO)(CO)CO | -2 | 0 | 10 | 2 | 0
CN(C)c1ccc(/C=C/C=C2/C(=O)NC(=O)N(c3ccccc3)C2=O)cc1 | nt | nt | 84* | 1 | -1
Cc1sc(-n2c(C)cc(C=C3C(=O)NC(=O)NC3=O)c2C)c(C#N)c1C | 15 | 2 | 80* | nt | nt
CN(N=O)c1cc(O)ccc1O | nt | nt | -12 | nt | nt
CNc1cc(Cl)c2nonc2c1[N+](=O)[O-] | nt | nt | 107* | 10 | 0
NC(N)=NOCC[C@H](N)C(=O)O | nt | nt | -22 | nt | nt
Oc1ccc2c3c1O[C@H]1[C@@H](O)CC[C@@]4(O)C(C2)N(CC2CCC2)CCC314 (some centres undefined) | nt | nt | -8 | nt | nt
Cc1cc(C)cc(N2C(=O)NC(=O)/C(=C/c3cccn3-c3ccc(Cl)cc3)C2=O)c1 | -2 | 99* | -88 | -2 | 0
Cc1ccc([C@@H]2C[C@H]3[C@@H](CN2S(=O)(=O)c2ccc(Cl)cc2)C(=O)C[C@@H](c2ccccc2F)N3S(=O)(=O)c2ccc(C)cc2)cc1 | nt | nt | nt | -2 | 0
CCCn1c(=O)c2[nH]c(C3CCCC3)nc2n(CCCOC(=O)c2ccc(S(=O)(=O)F)cc2)c1=O | nt | nt | 0 | nt | nt
CCCCCn1c(=O)c(C(=O)Nc2nc(CC(=O)OCC)cs2)c(O)c2ccccc21 | 3 | 13 | 92* | -2 | 0
CCCCCn1c(=O)c(C(=O)Nc2ccccc2S(N)(=O)=O)c(O)c2ccccc21 | 1 | 18 | 82* | 5 | -1
CCOC(=O)c1c(-n2c(C)cc(/C=C3\C(=O)NC(=O)N(C)C3=O)c2C)sc2c1CCCC2 | -1 | 1 | 77* | -2 | 0
CN1CCN(c2ccc([N+](=O)[O-])c3no[n+]([O-])c23)CC1 | nt | nt | 107* | -3 | 0
COc1ccc(OC)c(N2C(=O)/C(=C/c3ccco3)C(=O)NC2=S)c1 | -4 | 0 | nt | nt | nt
Cc1sc2c(c1C)C(c1ccc(C(C)(C)C)cc1)=NCC(=O)N2CC(=O)Nc1nccs1 | -1 | 1 | 84* | -2 | 0
Cc1cc([N+](=O)[O-])c(Cl)cc1NC(=O)C(C)C | -1 | -1 | 49 | 12 | 1
C[C@]12CC[C@@H](O)CC1CC[C@@H]1[C@@H]2CC[C@]2(C)C(=O)CC[C@@H]12 (some centres undefined) | nt | nt | -2 | nt | nt
O=C1NC(=O)C(=Cc2ccc(-c3ccc(S(=O)(=O)N4CCOCC4)cc3)o2)C(=O)N1 | 1 | -2 | nt | 3 | 0
O=C(/C=C/c1ccc2c(c1)OCO2)c1c(O)n(CCC2=CCCCC2)c(=O)[nH]c1=O | nt | nt | 90* | 1 | 0
CN1C(=O)/C(=C/C=C/c2ccco2)C(=O)NC1=S | 1 | 0 | 3 | 12 | -1
C=C(C)[C@H]1Cc2c(ccc3c2O[C@@H]2COc4cc(OC)c(OC)cc4[C@@H]2C3=O)O1 | nt | nt | 27 | nt | nt
C=C1C(=O)O[C@@H]2C[C@@H](C)[C@@H]3C=CC(=O)[C@@]3(C)[C@@H](OC(=O)CC(=O)O[C@H]3[C@@H]4C(=C)C(=O)O[C@@H]4C[C@@H](C)[C@@H]4C=CC(=O)[C@]43C)[C@H]12 | -9 | -9 | 108* | 3 | 0

Screening data (PubChem)
